Reference: ChEMBL document CHEMBL3425463, “The quassinoid isobrucein B reduces inflammatory hyperalgesia and cytokine production by post-transcriptional modulation” (J Nat Prod, 2015)
Calls of active or inactive are those of the source. The calls are words filed in the database; no cut-off is given here.

How the values were obtained:
Mus musculus [1] = assay: Inhibition of protein synthesis in carrageenan-induced mechanical inflammatory hyperalgesia male C57BL/6 mouse model assessed as inhibition of IL-1beta production in inflamed tissue at 20 mg/kg, sc […] challenge and measured after 3 hrs by ELISA; type: functional, organism-based; set-up: dose 20 mg/kg
Mus musculus [2] = assay: Inhibition of protein synthesis in carrageenan-induced mechanical inflammatory hyperalgesia male C57BL/6 mouse model assessed as inhibition of TNF production in inflamed tissue at 20 mg/kg, sc […] challenge and measured after 3 hrs by ELISA; type: functional, organism-based; set-up: dose 20 mg/kg
RAW264.7 [3] = assay: Inhibition of luminescence emission in mouse RAW264.7 cells transfected with luciferase plasmid containing universal promoter PKG at 70 uM after 6 hrs by luciferase reporter gene assay; type: functional, cell-based
Method in brief: (§1)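 RAW 264.7 cells (5 × 10^5/well) in RPMI-1640 with 2% FBS, transfected with a PGK-promoter luciferase plasmid (1 μg/well) for 6 h at 37 °C, 5% CO2. Then treated 6 h with drug, dexamethasone 1 mM, pyrrolidine dithiocarbamate 500 μM or cycloheximide 70 μM. Cells lysed in Tris/NaCl/Tween buffer, pH 7.5, and luminescence read.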

RAW264.7 [4] = assay: Inhibition of luminescence emission in mouse RAW264.7 cells transfected with luciferase plasmid containing universal promoter PKG at 1 mM after 6 hrs by luciferase reporter gene assay; type: functional, cell-based
Method in brief: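 RAW 264.7 cells (5 × 10^5/well) in RPMI-1640 with 2% FBS were transfected with pmirGLO dual-luciferase plasmid (1 μg/well, PGK universal promoter) by FuGene 6 for 6 h at 37 °C, 5% CO2. Compound was added ([…] as printed) and incubated 6 h. Cells were lysed in TNT buffer, and luciferin luminescence was read. Controls: dexamethasone, PDTC, cycloheximide.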

RAW264.7 [5] = assay: Antiinflammatory activity against mouse RAW264.7 cells assessed as reduction of LPS-induced TNF mRNA expression cells at 1 mM treated 30 mins before LPS challenge measured after 3 hrs by qRT-PCR analysis; type: functional, cell-based
Method in brief: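 RAW 264.7 macrophages (1.5 × 10^6 cells/well) in supplemented RPMI-1640 were pretreated with vehicle, test compound or dexamethasone (1 mM) before LPS stimulation. Cells were lysed in TRIzol, and TNF mRNA was measured by quantitative real-time PCR with GAPDH primers. Stock in DMSO diluted in RPMI-1640, final DMSO ≤0.5%.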

RAW264.7 [6] = assay: Inhibition of luminescence emission in mouse RAW264.7 cells transfected with luciferase plasmid containing universal promoter PKG at 500 uM after 6 hrs by luciferase reporter gene assay; type: functional, cell-based; method in brief: as §1
RAW264.7 [7] = assay: Inhibition of LPS-induced NF-kappaB activation in mouse RAW264.7 cells assessed as reduction luminescence emission at 0.001 to 10 uM pretreated 30 mins before LPS challenge measured after 4 hrs by luciferase reporter gene assay; type: cell-based
Method in brief: (§2)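 RAW 264.7 NF-κB-luciferase reporter cells pretreated 30 min (0.001−10 μM) before stimulus: LPS 1 μg/mL, PGN 10 μg/mL, TNF 10 ng/mL or PMA 1 μg/mL. Cells lysed at 4 h; luciferin added, luminescence read. Expressed relative to stimulus alone set at 100%. Dexamethasone 1 mM control. n = 4–5.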

Mus musculus [8] = assay: Antihyperalgesic activity in sc dosed male C57BL/6 mouse assessed as reduction in carrageenan-induced mechanical inflammatory hyperalgesia […] and measured after 3 hrs; type: functional, organism-based
RAW264.7 [9] = assay: Inhibition of TNF-induced NF-kappaB activation in mouse RAW264.7 cells assessed as reduction luminescence emission at 0.001 to 10 uM pretreated 30 mins before LPS challenge measured after 4 hrs by luciferase reporter gene assay; type: cell-based; method in brief: as §2
RAW264.7 [10] = assay: Inhibition of LPS-induced NF-kappaB p65 translocation into nucleus in mouse RAW264.7 cells at 10 uM treated 30 mins before LPS challenge by Western blot analysis; type: cell-based
Method in brief: (§3)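 RAW 264.7 cells treated before LPS. Cytoplasmic and nuclear fractions made by hypotonic/high-salt (420 mM NaCl) lysis; Bradford protein assay; 12% SDS-PAGE. Blots: IκB-α (1:1000) on cytoplasmic and p65 (1:300) on nuclear extracts, ECL detection. Nucleophosmin and actin as fraction markers; bands normalized to medium control.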

RAW264.7 [11] = assay: Inhibition of PGN-induced NF-kappaB activation in mouse RAW264.7 cells assessed as reduction luminescence emission at 0.001 to 10 uM pretreated 30 mins before LPS challenge measured after 4 hrs by luciferase reporter gene assay; type: cell-based; method in brief: as §2
RAW264.7 [12] = assay: Inhibition of luminescence emission in mouse RAW264.7 cells transfected with luciferase plasmid containing universal promoter PKG at 0.1 to 10 uM after 6 hrs by luciferase reporter gene assay; type: functional, cell-based; method in brief: as §1
[13] = test system: peritoneal macrophages (Mus musculus); assay: Cytotoxicity against mouse peritoneal macrophages assessed as cell viability at 0.001 to 10 uM pretreated 30 mins by MTT assay in presence of LPS
RAW264.7 [14] = assay: Inhibition of PMA-induced NF-kappaB activation in mouse RAW264.7 cells assessed as reduction luminescence emission at 0.001 to 10 uM pretreated 30 mins before LPS challenge measured after 4 hrs by luciferase reporter gene assay; type: cell-based; method in brief: as §2
Mus musculus [15] = assay: Antiinflammatory activity in carrageenan-induced mechanical inflammatory hyperalgesia male C57BL/6 mouse model assessed as inhibition of TNF level production in inflamed tissue at 5 mg/kg, […] and measured after 3 hrs; type: functional, organism-based; set-up: dose 5 mg/kg
Mus musculus [16] = assay: Antihyperalgesic activity in male C57BL/6 mouse assessed as reduction in carrageenan-induced mechanical inflammatory hyperalgesia at 5 mg/kg, […] and measured after 3 hrs; type: functional, organism-based; set-up: dose 5 mg/kg
RAW264.7 [17] = assay: Antiinflammatory activity against mouse RAW264.7 cells assessed as reduction of LPS-induced TNF mRNA expression cells at 10 uM treated 30 mins before LPS challenge measured after 3 hrs by qRT-PCR analysis; type: functional, cell-based
Mus musculus [18] = assay: Antiinflammatory activity in carrageenan-induced mechanical inflammatory hyperalgesia male C57BL/6 mouse model assessed as inhibition of IL-1beta production in inflamed tissue at 5 mg/kg, […] and measured after 3 hrs; type: functional, organism-based; set-up: dose 5 mg/kg
RAW264.7 [19] = assay: Antiinflammatory activity against mouse RAW264.7 cells assessed as reduction of LPS-induced IL-1beta production compound pretreated 30 mins of LPS challenge measured after 4 hrs by ELISA; type: functional, cell-based
RAW264.7 [20] = assay: Antiinflammatory activity against mouse RAW264.7 cells assessed as reduction of LPS-induced KC/CXCL1 production compound pretreated 30 mins of LPS challenge measured after 4 hrs by ELISA; type: functional, cell-based
RAW264.7 [21] = assay: Antiinflammatory activity against mouse RAW264.7 cells assessed as reduction of LPS-induced TNF production compound pretreated 30 mins of LPS challenge measured after 4 hrs by ELISA; type: functional, cell-based
RAW264.7 [22] = assay: Inhibition of NF-kappaB-mediated IkappaBalpha degradation in LPS-induced mouse RAW264.7 cells at 10 uM treated 30 mins before LPS challenge by Western blot analysis; type: cell-based; method in brief: as §3
Mus musculus [23] = assay: Antiinflammatory activity in carrageenan-induced mechanical inflammatory hyperalgesia male C57BL/6 mouse model assessed as inhibition of KC/CXCL1 production in inflamed tissue at 5 mg/kg, […] and measured after 3 hrs; type: functional, organism-based; set-up: dose 5 mg/kg

Structure (SMILES): C[C@@H]1C[C@@H]([C@H](O)CC2CC(=O)NC(=O)C2)C(=O)[C@@H](C)C1
- inhibition (Mus musculus [1]): Active
- inhibition (Mus musculus [2]): inactive
- inhibition (RAW264.7 [3]): Active

Structure (SMILES): C[C@@H]1C[C@H]2[C@@H]3CCC4=CC(=O)C=C[C@]4(C)[C@@]3(F)[C@@H](O)C[C@]2(C)[C@@]1(O)C(=O)CO
- inhibition (RAW264.7 [4]): inactive
- inhibition (RAW264.7 [5]): Active

Structure (SMILES): S=C(S)N1CCCC1
- inhibition (RAW264.7 [6]): inactive

Structure (SMILES): COC(=O)[C@@]12OC[C@]34[C@H]([C@@H](O)[C@@H]1O)[C@@]1(C)[C@H](O)C(=O)C=C(C)[C@@H]1C[C@H]3OC(=O)[C@H](OC(C)=O)[C@@H]24 [ISOBRUCEIN B]
- inhibition (RAW264.7 [7]): Dose-dependent effect
- Activity (Mus musculus [8]): Dose-dependent effect
- inhibition (RAW264.7 [9]): Dose-dependent effect
- Activity (RAW264.7 [10]): inactive
- inhibition (RAW264.7 [11]): Dose-dependent effect
- inhibition (RAW264.7 [12]): Active
- Activity [13]: Non-toxic
- inhibition (RAW264.7 [14]): Dose-dependent effect
- inhibition (Mus musculus [15]): inactive
- inhibition (Mus musculus [16]): Active
- inhibition (RAW264.7 [17]): inactive
- inhibition (Mus musculus [18]): Active
- inhibition (RAW264.7 [19]): Active
- inhibition (RAW264.7 [20]): Active
- inhibition (RAW264.7 [21]): Active
- Activity (RAW264.7 [22]): inactive
- inhibition (Mus musculus [23]): Active
